Test results: ChEMBL document CHEMBL1687901 (J Med Chem, 2011)
Converted amounts (≈) assume the structure as drawn.

Experiments:
Staphylococcus aureus [1] = assay: Antibacterial activity against wild type Staphylococcus aureus Smith ATCC 13709 by CLSI M07-A8 method; type: functional
Staphylococcus aureus [2] = assay: Antibacterial activity against tetracycline-resistant Staphylococcus aureus isolate 161 harboring tet(M) gene by CLSI M07-A8 method; type: functional
In short: (§1)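 MICs were determined by CLSI broth microdilution in freshly prepared cation-adjusted Mueller Hinton broth, kept at 4 °C before use. Defibrinated horse blood was added as appropriate. Runs met QC ranges for comparator antibiotics with ATCC quality control strains.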

Staphylococcus aureus [3] = assay: Antibacterial activity against tetracycline-resistant Staphylococcus aureus isolate 158 harboring tet(K) gene by CLSI M07-A8 method; type: functional; in short: as §1
Streptococcus pneumoniae [4] = assay: Antibacterial activity against Streptococcus pneumoniae ATCC 49619 by CLSI M07-A8 method; type: functional
Streptococcus pneumoniae [5] = assay: Antibacterial activity against tetracycline-resistant Streptococcus pneumoniae isolate 160 harboring tet(M) gene by CLSI M07-A8 method; type: functional; in short: as §1
Escherichia coli [6] = assay: Antibacterial activity against Escherichia coli ATCC 25922 by CLSI M07-A8 method; type: functional
Escherichia coli [7] = assay: Antibacterial activity against tetracycline-resistant Escherichia coli isolate 155 harboring tet(A) gene by CLSI M07-A8 method; type: functional
In short: as §1, with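 “appropriate. The highest concentration tested was 32 μg/mL.” for “appropriate.”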

Klebsiella pneumoniae = assay: Antibacterial activity against Klebsiella pneumoniae ATCC 13883 by CLSI M07-A8 method; type: functional
Escherichia coli [8] = assay: Inhibition of protein synthesis in Escherichia coli S30 extract by coupled transcription/translation assay; type: functional
In short: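 Coupled transcription/translation used an E. coli S30 extract with a firefly luciferase reporter. Compounds were diluted in water and tested as a three-point titration in duplicate. Reactions ran 1 h at 37 °C and were stopped on ice for 5 min, then luciferase substrate was added and luminescence read. Percent inhibition was calculated against uninhibited controls averaged per plate, and IC50 derived.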

Staphylococcus aureus [9] = assay: Antibacterial activity against Staphylococcus aureus by CLSI M07-A8 method; type: functional
Streptococcus pneumoniae [10] = assay: Antibacterial activity against Streptococcus pneumoniae by CLSI M07-A8 method; type: functional
Haemophilus influenzae = assay: Antibacterial activity against Haemophilus influenzae by CLSI M07-A8 method; type: functional
Escherichia coli [11] = assay: Antibacterial activity against Escherichia coli by CLSI M07-A8 method; type: functional
Staphylococcus aureus [12] = assay: Antibacterial activity against Staphylococcus aureus ATCC 13709 infected in iv dosed mouse septicemia model assessed as mouse protection after 48 hrs; type: functional; conditions: ATCC 13709, iv, read-out: PD50
In short: (§2)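 Mice were challenged intraperitoneally with bacteria mixed with 5% mucin. For S. aureus ATCC 13709 (Smith) the inoculum was 2.1 × 10^6 cfu/mouse, and for E. coli ATCC 25922 it was 2.0 × 10^7 cfu/mouse. PD50 in mg/kg was calculated from survival at 48 h.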

Escherichia coli [13] = assay: Antibacterial activity against Escherichia coli ATCC 25922 infected in iv dosed mouse septicemia model assessed as mouse protection after 48 hrs; type: functional; conditions: ATCC 25922, iv, read-out: PD50; in short: as §2
[14] = AUC in Sprague-Dawley rat at 1 mg/kg, iv and 10 mg/kg, po; type: ADME, organism-based; conditions: plasma
[15] = Clearance in Sprague-Dawley rat at 1 mg/kg, iv and 10 mg/kg, po; type: ADME, organism-based; conditions: in vivo
[16] = Half life in Sprague-Dawley rat at 1 mg/kg, iv and 10 mg/kg, po; type: ADME, organism-based; conditions: in vivo
Rattus norvegicus = assay: Oral bioavailability in Sprague-Dawley rat at 1 mg/kg, iv and 10 mg/kg, po; type: ADME, organism-based; conditions: in vivo
in vivo = conditions: Sprague-Dawley, rat, iv, 1 mg/kg
Staphylococcus aureus [17] = assay: Antibacterial activity against Staphylococcus aureus ATCC 13709 infected in mouse septicemia model assessed as mouse survival at 0.05 to 10 mg/kg, iv after 48 hrs; conditions: dose mg/kg 0.05-10

| Structure (SMILES) | MIC (Staphylococcus aureus [1]) [µg/mL] | MIC (Staphylococcus aureus [2]) [µg/mL] | MIC (Staphylococcus aureus [3]) [µg/mL] | MIC (Streptococcus pneumoniae [4]) [µg/mL] | MIC (Streptococcus pneumoniae [5]) [µg/mL] | MIC (Escherichia coli [6]) [µg/mL] | MIC (Escherichia coli [7]) [µg/mL] | MIC (Klebsiella pneumoniae) [µg/mL] | IC50 (Escherichia coli [8]) [µg/mL] | MIC50 (Staphylococcus aureus [9]) [µg/mL] | MIC90 (Staphylococcus aureus [9]) [µg/mL] | MIC90 (Escherichia coli [11]) [µg/mL] | ED50 (Staphylococcus aureus [12]) [mg/kg] | ED50 (Escherichia coli [13]) [mg/kg] | other results |
| --- | --- | --- | --- | --- | --- | --- | --- | --- | --- | --- | --- | --- | --- | --- | --- |
| CN(C)[C@@H]1C(O)=C(C(N)=O)C(=O)[C@@]2(O)C(O)=C3C(=O)c4c(O)c(NC(=O)CNC(C)(C)C)nc(Cl)c4C[C@H]3C[C@@H]12.Cl.Cl.Cl | 2 | 32 | 32 | 1 | 16 | 4 | > 32 | 8 | 0.78 |  |  |  |  |  |  |
| CN(C)[C@@H]1C(O)=C(C(N)=O)C(=O)[C@@]2(O)C(O)=C3C(=O)c4c(O)cccc4[C@@](C)(O)[C@H]3C[C@@H]12 [TETRACYCLINE] |  |  |  | 0.25 (≈ 0.563 µM) |  |  | > 32 |  |  | 0.125 (≈ 0.281 µM) | > 64 | > 64 | 0.35 | 17 | MIC (Streptococcus pneumoniae [10]): 0.125 µg/mL (≈ 0.281 µM); MIC (Haemophilus influenzae): 0.25 µg/mL (≈ 0.563 µM) |
| CN(C)CCCNc1nc(Cl)c2c(c1O)C(=O)C1=C(O)[C@]3(O)C(=O)C(C(N)=O)=C(O)[C@@H](N(C)C)[C@@H]3C[C@@H]1C2.Cl | 2 | 8 | 2 | 1 | 4 | 8 | > 32 | 16 | 0.58 |  |  |  |  |  |  |
| CN(C)c1nc(NC(=O)CNC(C)(C)C)c(O)c2c1C[C@H]1C[C@H]3[C@H](N(C)C)C(O)=C(C(N)=O)C(=O)[C@@]3(O)C(O)=C1C2=O.Cl | 16 | 32 | 8 | 4 | 4 | 32 | > 32 | > 32 | 0.71 |  |  |  |  |  |  |
| CN(C)[C@@H]1C(O)=C(C(N)=O)C(=O)[C@@]2(O)C(O)=C3C(=O)c4c(O)c(NC(=O)CNC(C)(C)C)nc(F)c4C[C@H]3C[C@@H]12.Cl.Cl | 4 | 16 | 16 | 2 | 8 | 8 | > 32 | 16 | 0.36 |  |  |  |  |  |  |
| CN(C)[C@@H]1C(O)=C(C(N)=O)C(=O)[C@@]2(O)C(O)=C3C(=O)c4c(O)c(N)nc(F)c4C[C@H]3C[C@@H]12.Cl.Cl | 0.063 | 2 | 8 | 0.063 | 2 | 0.25 | > 32 | 1 | 0.93 |  |  |  |  |  |  |
| CN(C)c1ncc(O)c2c1C[C@H]1C[C@H]3[C@H](N(C)C)C(O)=C(C(N)=O)C(=O)[C@@]3(O)C(O)=C1C2=O.Cl.Cl | 0.031 | 16 | 2 | 0.063 | 8 | 0.125 | > 32 | 0.25 | 0.76 | ≤ 0.016 | 16 | > 32 | < 0.3 | 4.3 | MIC (Staphylococcus aureus [9]): ≤ 0.016 µg/mL; MIC50 (Streptococcus pneumoniae [10]): 2 µg/mL; MIC90 (Streptococcus pneumoniae [10]): 4 µg/mL; MIC50 (Haemophilus influenzae): 0.5 µg/mL; MIC90 (Haemophilus influenzae): 2 µg/mL; MIC50 (Escherichia coli [11]): 0.25 µg/mL; AUC [14]: 1090 ng·h/mL; clearance [15]: 15.3 mL/min/kg; half-life [16]: 3.1 h; F (Rattus norvegicus): 12.7%; Vd (in vivo): 4.18 L/kg; Survival (Staphylococcus aureus [17]): 100% |
| CN(C)c1cc(NC(=O)CNC(C)(C)C)c(O)c2c1C[C@H]1C[C@H]3[C@H](N(C)C)C(O)=C(C(N)=O)C(=O)[C@@]3(O)C(O)=C1C2=O [TIGECYCLINE] | 0.063 (≈ 0.108 µM) | 0.125 (≈ 0.213 µM) | 0.063 (≈ 0.108 µM) | 0.016 (≈ 0.0273 µM) | 0.016 (≈ 0.0273 µM) | 0.125 (≈ 0.213 µM) | 0.5 (≈ 0.854 µM) | 0.125 (≈ 0.213 µM) | 0.47 (≈ 0.803 µM) | 0.063 (≈ 0.108 µM) | 1 (≈ 1.71 µM) | 0.5 (≈ 0.854 µM) | 0.35 | 2.1 | MIC (Streptococcus pneumoniae [10]): ≤ 0.016 µg/mL; MIC50 (Streptococcus pneumoniae [10]): ≤ 0.016 µg/mL; MIC90 (Streptococcus pneumoniae [10]): ≤ 0.016 µg/mL; MIC50 (Haemophilus influenzae): 0.5 µg/mL (≈ 0.854 µM); MIC90 (Haemophilus influenzae): 0.5 µg/mL (≈ 0.854 µM); MIC50 (Escherichia coli [11]): 0.25 µg/mL (≈ 0.427 µM); AUC [14]: 1050 ng·h/mL; clearance [15]: 15.5 mL/min/kg; half-life [16]: 4.6 h; F (Rattus norvegicus): 1.1%; Vd (in vivo): 6.12 L/kg |
| CCCNc1nc(F)c2c(c1O)C(=O)C1=C(O)[C@]3(O)C(=O)C(C(N)=O)=C(O)[C@@H](N(C)C)[C@@H]3C[C@@H]1C2.Cl.Cl | 0.25 | 2 | 0.25 | 4 | 4 | 2 | 16 | 8 | 2.8 |  |  |  |  |  |  |
| CN(C)CC(C)(C)CNc1nc(Cl)c2c(c1O)C(=O)C1=C(O)[C@]3(O)C(=O)C(C(N)=O)=C(O)[C@@H](N(C)C)[C@@H]3C[C@@H]1C2.Cl | 0.5 | 2 | 0.125 | 0.016 | 0.125 | 0.5 | 8 | 2 | 0.7 | 0.125 | 2 | 4 | 0.36 | 17 | MIC (Streptococcus pneumoniae [10]): ≤ 0.016 µg/mL; MIC50 (Streptococcus pneumoniae [10]): ≤ 0.016 µg/mL; MIC90 (Streptococcus pneumoniae [10]): 0.063 µg/mL; MIC50 (Haemophilus influenzae): 1 µg/mL; MIC90 (Haemophilus influenzae): 1 µg/mL; MIC50 (Escherichia coli [11]): 1 µg/mL; AUC [14]: 4870 ng·h/mL; clearance [15]: 3.37 mL/min/kg; half-life [16]: 4.3 h; F (Rattus norvegicus): 0.8%; Vd (in vivo): 1.26 L/kg |
| CN(C)[C@@H]1C(O)=C(C(N)=O)C(=O)[C@@]2(O)C(O)=C3C(=O)c4c(O)c(N)nc(Cl)c4C[C@H]3C[C@@H]12 | 0.016 (≈ 0.0344 µM) | 4 (≈ 8.6 µM) | 8 (≈ 17.2 µM) | 0.016 (≈ 0.0344 µM) | 4 (≈ 8.6 µM) | 0.25 (≈ 0.538 µM) | > 32 | 0.5 (≈ 1.08 µM) | 1.1 (≈ 2.37 µM) |  |  |  |  |  |  |
